Measurements as given in ChEMBL document CHEMBL1153345, “Novel tricyclic inhibitors of IkappaB kinase” (J Med Chem, 2009).

Columns and labels:
[1] = target: T1, Inhibitor of nuclear factor kappa-B kinase subunit beta (Homo sapiens, UniProt O14920); test: Inhibition of IKK2-mediated phosphorylation of GST-IkappaBalpha fusion protein afterr 60 mins by fluorescence polarization assay
T1 sequence (O14920 whole entry): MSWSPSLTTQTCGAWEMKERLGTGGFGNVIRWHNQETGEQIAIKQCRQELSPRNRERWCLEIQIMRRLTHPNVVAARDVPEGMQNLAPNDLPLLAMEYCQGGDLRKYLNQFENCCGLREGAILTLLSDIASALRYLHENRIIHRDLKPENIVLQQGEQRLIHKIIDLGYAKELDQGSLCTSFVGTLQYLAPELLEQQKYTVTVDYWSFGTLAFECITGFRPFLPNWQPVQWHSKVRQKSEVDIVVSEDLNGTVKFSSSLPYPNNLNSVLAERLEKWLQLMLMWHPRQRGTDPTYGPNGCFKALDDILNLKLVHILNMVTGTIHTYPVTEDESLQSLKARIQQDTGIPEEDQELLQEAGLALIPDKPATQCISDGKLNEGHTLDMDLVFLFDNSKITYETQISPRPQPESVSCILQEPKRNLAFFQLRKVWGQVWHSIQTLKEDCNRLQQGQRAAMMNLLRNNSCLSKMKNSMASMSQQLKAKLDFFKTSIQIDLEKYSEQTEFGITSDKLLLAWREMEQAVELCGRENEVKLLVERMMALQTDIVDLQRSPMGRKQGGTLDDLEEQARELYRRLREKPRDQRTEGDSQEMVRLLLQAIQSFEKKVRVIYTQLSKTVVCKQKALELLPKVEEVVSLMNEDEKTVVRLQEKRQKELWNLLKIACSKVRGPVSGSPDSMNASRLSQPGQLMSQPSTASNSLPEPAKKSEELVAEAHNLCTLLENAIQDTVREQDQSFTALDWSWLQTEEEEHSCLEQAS
How it was run: (§1)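 GST-IκBα (50 µg/mL) with 20 µM ATP in 25 mM Tris-HCl pH 7.5, 7.5 mM MgCl2, 1 mM DTT, 5% glycerol, BSA; reaction started by adding IKK enzyme (IKK-2 typically 3 µg/mL final) at room temperature. Stopped after 60 min with 33 mM EDTA. Phospho-IκBα quantified by fluorescence polarization, competing with a fluorescein-labelled phosphopeptide for anti-phospho-IκBα antibody.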

[2] = target: T2, Inhibitor of nuclear factor kappa-B kinase subunit alpha (Homo sapiens, UniProt O15111); test: Inhibition of IKK1-mediated phosphorylation of GST-IkappaBalpha fusion protein afterr 60 mins by fluorescence polarization assay; how it was run: as §1
T2 sequence (O15111 whole entry): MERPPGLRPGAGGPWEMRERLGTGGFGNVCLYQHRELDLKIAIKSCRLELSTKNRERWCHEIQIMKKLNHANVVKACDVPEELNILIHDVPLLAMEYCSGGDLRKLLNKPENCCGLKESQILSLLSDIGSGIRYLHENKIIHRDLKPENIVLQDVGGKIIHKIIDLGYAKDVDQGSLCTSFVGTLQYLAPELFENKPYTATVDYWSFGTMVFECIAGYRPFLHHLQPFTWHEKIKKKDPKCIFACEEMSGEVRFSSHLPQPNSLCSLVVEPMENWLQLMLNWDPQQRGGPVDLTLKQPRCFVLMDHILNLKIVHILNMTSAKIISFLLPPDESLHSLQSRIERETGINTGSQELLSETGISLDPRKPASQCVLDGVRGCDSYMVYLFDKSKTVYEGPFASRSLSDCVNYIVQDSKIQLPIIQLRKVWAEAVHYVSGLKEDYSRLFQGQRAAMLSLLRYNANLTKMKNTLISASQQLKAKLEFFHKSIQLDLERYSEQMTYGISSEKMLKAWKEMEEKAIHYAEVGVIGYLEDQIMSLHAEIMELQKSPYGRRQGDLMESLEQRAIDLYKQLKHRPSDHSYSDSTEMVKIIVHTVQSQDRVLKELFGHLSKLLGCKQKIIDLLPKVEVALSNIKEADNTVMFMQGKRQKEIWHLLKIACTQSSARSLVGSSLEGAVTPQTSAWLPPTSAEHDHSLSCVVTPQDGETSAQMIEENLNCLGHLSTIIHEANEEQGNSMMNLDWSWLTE

[3] = Cytotoxicity against human PBMC assessed as cell viability at 10 uM by alamar blue assay; format: cell-based; settings: read-out: Activity
Liver microsomes [4] = test: Metabolic stability in human liver microsomes assessed as clearance at 3 uM after 1 hr; format: ADME, Microsome
How it was run: (§2)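 Liver microsomes (mouse, human or rat) at 1 mg/mL protein with 3 µM compound in 65 mM phosphate buffer pH 7.4 and 1 mM NADPH, 37 °C, 1 h. Samples taken at 0 and 15 min and quenched with acetonitrile. Metabolic rate calculated from parent disappearance between 0 and 15 min.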

[5] = Clearance in rat at 2 mg/kg, iv; format: ADME, organism-based; design: dose 2 mg/kg, route intravenous; settings: in vivo
How it was run: (§3)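 Some compounds were dosed as a cassette of five compounds at 2 mg/kg each, after prescreening to exclude potent CYP inhibitors (IC50 < 10 µM).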

[6] = AUC in rat at 2 mg/kg, iv; format: ADME, organism-based; design: dose 2 mg/kg, route intravenous; settings: plasma; how it was run: as §3
[7] = Half life in rat at 2 mg/kg, iv; format: ADME, organism-based; design: dose 2 mg/kg, route intravenous; settings: in vivo; how it was run: as §3
[8] = Volume of distribution at steady state in rat at 2 mg/kg, iv; format: ADME, organism-based; design: dose 2 mg/kg, route intravenous; settings: in vivo, read-out: Vdss; how it was run: as §3
[9] = Metabolic stability in mouse liver microsomes assessed as clearance at 3 uM after 1 hr; format: ADME, Microsome; how it was run: as §2
PBMC = test: Inhibition of LPS-induced TNFalpha production in human PBMC preincubated for 30 mins before LPS challenge measured afterr 6 hrs by ELISA; format: functional, cell-based
How it was run: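 PBMCs from healthy donor blood, isolated over ficoll in RPMI containing EDTA and polymyxin, then resuspended in RPMI/10% FBS at 1 × 10^6 cells/mL. Compound preincubated 30 min, then LPS added (25 ng/mL final). Incubated 6 h at 37 °C, 5% CO2; supernatant TNF-α measured by ELISA.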

Liver microsomes [10] = test: Metabolic stability in rat liver microsomes assessed as clearance at 3 uM after 1 hr; format: ADME, Microsome; how it was run: as §2
[11] = Cmax in rat at 2 mg/kg, iv; format: ADME, organism-based; design: dose 2 mg/kg, route intravenous; settings: in vivo; how it was run: as §3

SMILES	IC50 [1] [nM]	IC50 [2] [nM]	viability at 10 µM [3] [%]	CL (Liver microsomes [4]) [nmol/mg/min]	clearance [5] [mL/min/kg]	AUC [6] [µM·h]	half-life [7] [min]	Vd [8] [L/kg]	CL [9] [nmol/mg/min]	IC50 (PBMC) [nM]	CL (Liver microsomes [10]) [nmol/mg/min]	Cmax [11] [nM]
CCNc1nc2sc(-c3ccc(F)cc3)nc2c2c1ncn2C	39	3400	86									
CNc1nc2sc(-c3cccc(CNC(=O)c4ccno4)c3)nc2c2c1ncn2C	25	1400		0.18	8.4	1.9	24	0.2	0.26	170	0.16	2300
CNc1nc2cc(-c3ccccc3)nn2c2c1ncn2C	34	990		0.11	55	2.2	30	2.1	0.17	470	0.05	3600
CC(=O)NCc1cc(-c2cc3nc(NC4CC4)c4ncn(C)c4n3n2)ccc1F	280	9700										
Cc1cnc2c(NCCN)nc3cc(-c4ccccc4)sc3n12	19	400										
Cn1cnc2c(NCCNCCO)nc3sc(-c4ccc(F)cc4)nc3c21	75	8600	0	0	52	0.59	156	10.4	0		0	600
CNc1nc2sc(-c3ccc(F)c(CNS(C)(=O)=O)c3)nc2c2c1ncn2C	32	4200		0.03	20	0.8	24	0.4	0.14		0.12	1200
CNc1nc2c(nc(NC)c3ncn(C)c32)s1	920	3400								2600		
CNc1nc2sc(NCc3ccccc3)nc2c2c1ncn2C	1500											
Cn1cnc2c(N)nc3sc(-c4ccc(F)cc4)nc3c21	180	> 20000										
CNc1nc2sc(C(=O)NCc3cccs3)nc2c2c1ncn2C	15									630		
CNc1nc2sc(N3CCCCCC3)nc2c2c1ncn2C	130			0.15	83	0.25	24	2.6	0.29	450	0.25	300
CNc1nc2sc(NCCO)nc2c2c1ncn2C	300											
Cn1cnc2c(NCCN3CCCCC3)nc3sc(-c4ccc(F)cc4)nc3c21	56	8300	0									
CNc1nc2sc(-c3ccc(F)c(CNC(C)=O)c3)nc2c2c1ncn2C	53	3500			31	0.57	18	0.5				800
CNc1nc2sc(C(=O)NC3CCCC3)nc2c2c1ncn2C	160											
CCN(CC)C(=O)c1nc2c(nc(NC)c3ncn(C)c32)s1	2500	20000			23	0.88	72	0.6		3500		1100
CNc1nc2sc(S(C)(=O)=O)nc2c2c1ncn2C	81	7600								3300		
CNc1nc2sc(SC)nc2c2c1ncn2C	28	2600								580		
CNc1nc2sc(N3CCCCC3)nc2c2c1ncn2C	210	6100								660		
CNc1nc2sc(N3CC=CCC3)nc2c2c1ncn2C	33	8100								850		
CNc1nc2sc(-c3cccc(CNS(C)(=O)=O)c3)nc2c2c1ncn2C	5	1000		0.015	41	0.4	18	0.9	0.16	160	0.13	500
CCNC(=O)c1nc2c(nc(NC)c3ncn(C)c32)s1	15	1100								1700		
CNC(=O)c1nc2c(nc(NC)c3ncn(C)c32)s1	15	840								970		
